Measurements reported in ChEMBL document CHEMBL1770090, “Synthesis, antimicrobial, antioxidant, anti-hemolytic and cytotoxic evaluation of new imidazole-based heterocycles” (Eur J Med Chem, 2011).
≈ marks a conversion by molar mass, not a printed value.

What was measured:
[1] = Antioxidant activity assessed as ABTS radical scavenging activity at 2 mM; type: functional
How it was run: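 ABTS (60 µM, 2 mL) was oxidized with MnO2 (25 mg/mL, 3 mL) in 0.1 M phosphate buffer pH 7, then centrifuged and filtered, with A734 adjusted to about 0.5. 50 µL of 2 mM compound in MeOH/phosphate buffer (1:1) was added. Colour loss expressed as % inhibition. L-ascorbic acid was the standard; blank and negative controls used MeOH/buffer.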

[2] = test system: Candida albicans; assay: Antimicrobial activity against Candida albicans NRRL Y-477 after 48 hrs by agar well diffusion method; type: functional
How it was run: (§1)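 Agar well diffusion. Inocula of 100 µL: bacteria 1 × 10^8 CFU/mL on nutrient agar, yeast 1 × 10^6 CFU/mL on Sabouraud dextrose agar, fungi 1 × 10^4 spore/mL on potato dextrose agar. 10 mm wells received 100 µL of compound at 100 mg/mL in DMSO. Bacteria incubated 24 h at 37 °C, fungi 48 h at 28 °C. Controls were DMSO, ciprofloxacin 50 µg/mL and ketoconazole 50 µg/mL. Inhibition zone diameter in mm, scored N.A. to ++++, average of triplicates.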

[3] = test system: Bacillus subtilis; assay: Antimicrobial activity against Bacillus subtilis ATCC 6633 after 24 hrs by agar well diffusion method; type: functional; how it was run: as §1
[4] = test system: Klebsiella pneumoniae; assay: Antimicrobial activity against Klebsiella pneumoniae ATCC 13883 after 24 hrs by agar well diffusion method; type: functional; how it was run: as §1
[5] = test system: Aspergillus niger; assay: Antimicrobial activity against Aspergillus niger after 48 hrs by agar well diffusion method; type: functional; how it was run: as §1
[6] = test system: Staphylococcus aureus; assay: Antimicrobial activity against Staphylococcus aureus ATCC 29213 after 24 hrs by agar well diffusion method; type: functional; how it was run: as §1
[7] = test system: Priestia megaterium; assay: Antimicrobial activity against Bacillus megaterium ATCC 9885 after 24 hrs by agar well diffusion method; type: functional; how it was run: as §1
[8] = test system: Escherichia coli; assay: Antimicrobial activity against Escherichia coli ATCC 25922 after 24 hrs by agar well diffusion method; type: functional; how it was run: as §1
[9] = Antioxidant activity in rat erythrocytes assessed as inhibition of peroxyl radicals-induced hemolysis at 2 mM after 2 hrs; type: functional; details: Erythrocyte, read-out: INH
How it was run: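 Rat blood from cardiac puncture, heparinized. Erythrocytes were washed three times in 0.15 M NaCl. A 10% suspension in PBS pH 7.4 was mixed with an equal volume of 200 mM AAPH in PBS containing sample, then shaken at 37 °C for 2 h. Mixture diluted with 8 volumes of PBS and centrifuged; supernatant A540 compared with a water-lysed sample for complete hemolysis. L-ascorbic acid was the positive control. Mean ± SD.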

[10] = Cytotoxicity against mouse EAC cells assessed as cell viability using trypan blue staining after 2 hrs by hemocytometer analysis; type: functional, cell-based; details: Ehrlich
[11] = test system: Pseudomonas aeruginosa; assay: Antimicrobial activity against Pseudomonas aeruginosa ATCC 27953 after 24 hrs by agar well diffusion method; type: functional; how it was run: as §1

| SMILES | inhibition [1] [%] | diameter of the inhibition zone (DIZ) [2] | diameter of the inhibition zone (DIZ) [3] | diameter of the inhibition zone (DIZ) [4] | diameter of the inhibition zone (DIZ) [5] | diameter of the inhibition zone (DIZ) [6] | diameter of the inhibition zone (DIZ) [7] | diameter of the inhibition zone (DIZ) [8] | percent hemolysis at 2000 µM [9] [%] | IC50 [10] [µg/mL] | diameter of the inhibition zone (DIZ) [11] |
| --- | --- | --- | --- | --- | --- | --- | --- | --- | --- | --- | --- |
| C/C(=N\N=C1\N=C(c2cc3ccccc3o2)CS1)c1nc(-c2ccccc2)[nH]c1C | 39.9 | <=4 mm | <=4 mm | <=4 mm | <=4 mm | <=4 mm | <=4 mm | <=4 mm | 1.9 | 21.5 (≈ 52 µM) | <=4 mm |
| C/C(=N\NC(=O)/C(C#N)=C\c1cn(-c2ccccc2)nc1-c1cc2ccccc2o1)c1nc(-c2ccccc2)[nH]c1C | 34.6 | <=4 mm | <=4 mm | <=4 mm | <=4 mm | <=4 mm | <=4 mm | <=4 mm | 5.55 | 125 (≈ 227 µM) | <=4 mm |
| C/C(=N\N=C1\NC(=O)/C(=C/c2cn(-c3ccccc3)nc2-c2cc3ccccc3o2)S1)c1nc(-c2ccccc2)[nH]c1C | 35.9 | <=4 mm | <=4 mm | <=4 mm | <=4 mm | <=4 mm | <=4 mm | <=4 mm | 1.5 | 125 (≈ 215 µM) | <=4 mm |
| C/C(=N\N=C1\NC(=O)/C(=C/c2cn(-c3ccccc3)nc2-c2cccs2)S1)c1nc(-c2ccccc2)[nH]c1C | 76.2 | <=4 mm | <=4 mm | <=4 mm | <=4 mm | <=4 mm | <=4 mm | <=4 mm | 3.45 | 8.25 (≈ 15 µM) | <=4 mm |
| O=C1O[C@H]([C@@H](O)CO)C(O)=C1O [ASCORBIC ACID] | 88.6 | – | – | – | – | – | – | – | 0.85 | – | – |
| CC(=O)N1CCN(c2ccc(OCC3COC(Cn4ccnc4)(c4ccc(Cl)cc4Cl)O3)cc2)CC1 (stereo not given) [KETOCONAZOLE] | – | >=21 mm | <=4 mm | <=4 mm | >=21 mm | <=4 mm | <=4 mm | <=4 mm | – | – | <=4 mm |
| O=c1[nH]cc(F)c(=O)[nH]1 [FLUOROURACIL] | – | – | – | – | – | – | – | – | – | 1.5 (≈ 11.5 µM) | – |
